# Screening data: PubChem, Johns Hopkins Ion Channel Center
# KCNK3 inh = human KCNK3 channel inhibition, primary screen; actives 0.84% (n = 340,000); CHO-KCNK3 thallium flux, FluxOR fluorescence; active compounds read low; B-score at 10 µM; O14649;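 active means B-score under library mean minus 4 SD, starting fluorescence ratio at most library mean plus 5 SD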;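 further: more negative B-score means stronger inhibition of thallium flux through KCNK3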
# Kir21 block = inhibitors of mouse Kir2.1 inward-rectifier potassium channel; HEK293-Kir2.1, FluxOR thallium flux fluorescence; active compounds read low; P35561; B-score at 10 µM; actives 0.85% (n = 310,000);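 active means fluorescence ratio B-score at or below minus 3 SD of library scores, with starting-brightness B-score within 2 SD, cut at about -4.2 in these data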;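 further: channel flux triggered by added potassium and thallium sulfate stimulus; B-score of peak minus minimum fluorescence over baseline after thallium stimulus; more negative B-score means stronger Kir2.1 block with less thallium influx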
# Target sequence (P35561 whole entry, looked up): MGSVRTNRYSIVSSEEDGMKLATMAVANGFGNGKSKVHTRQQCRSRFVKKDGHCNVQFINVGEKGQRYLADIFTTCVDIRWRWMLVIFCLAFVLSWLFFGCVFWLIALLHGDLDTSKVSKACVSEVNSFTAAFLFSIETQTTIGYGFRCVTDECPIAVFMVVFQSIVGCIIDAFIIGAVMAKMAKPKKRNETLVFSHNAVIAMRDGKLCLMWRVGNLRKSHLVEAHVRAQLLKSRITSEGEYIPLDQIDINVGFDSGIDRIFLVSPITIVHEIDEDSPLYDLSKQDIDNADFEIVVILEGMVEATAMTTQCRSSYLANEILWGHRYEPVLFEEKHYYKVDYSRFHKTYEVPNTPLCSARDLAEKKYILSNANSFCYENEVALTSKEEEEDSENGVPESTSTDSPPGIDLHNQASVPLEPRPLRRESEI
# KCNK9 inh = human KCNK9 channel inhibition | Q9NPC2 | HEK293 KCNK9, FluxOR thallium flux fluorescence; active compounds read low | B-score at 10 µM | actives 1.2% (n = 310,000);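 active means ratio B-score over 3 SD below the library mean, with starting fluorescence within 5 SD of its mean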;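 further: negative B-score means less thallium flux so channel inhibition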
# KCNQ1 pot = potentiators or activators of human KCNQ1 potassium channel; B-score at 10 µM; CHO-K1 KCNQ1, thallium flux FluxOR fluorescence; active compounds read high; actives 0.35% (n = 310,000);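 active means fluorescence ratio B-score, a plate-corrected score, at least three library SD, with initial intensity B-score within 5 SD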
#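 Medium – assay buffer, equal DMSO in all wells · Material – CHO-K1 cell line with stable KCNQ1 potassium channel expression · Signal – kinetic FluxOR thallium fluorescence, 10-s 1-Hz baseline, 110-s post-stimulus read · Compound – single concentration per compound, DMSO matched to controls · Schedule – 37 °C overnight plating, 90-min dark dye load, 20-min compound pretreatment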
# hERG protect = shields human hERG channel from block by proarrhythmic agents; Q12809; AID 1511; CHO-hERG, FluxOR thallium flux, dofetilide IC70 present; actives 0.51% (n = 310,000); activation (rescue from dofetilide block), less the hit threshold, % at 10 µM;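 active means activation above the mean of controls blocked by dofetilide plus 5 SD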;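 further: thallium influx through hERG after potassium depolarization seen as dye fluorescence rise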
# KCNQ1 inh = inhibitors of human KCNQ1 potassium channel. P51787. CHO-K1 KCNQ1, FluxOR thallium flux fluorescence; active compounds read high. B-score at 10 µM. actives 1.3% (n = 310,000);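 active means compounds whose thallium flux B-score, printed positive for inhibition, exceeds three library SD while starting fluorescence stays within three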;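 further: channel opened by potassium depolarization with thallium stimulus after 20 min compound exposure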
# Numbers without * were called inactive; i = inactive; · = not tested or not shown. This is a sample that favours compounds with a hit; in the whole collection about 3.7% have one here.
SMILES,KCNK3 inh,Kir21 block,KCNK9 inh,KCNQ1 pot,hERG protect,KCNQ1 inh
COc1cc(CCCN2C(=S)NC[C@@H]2CC2CCCCC2)cc(OC)c1OC,i,-4.3*,i,i,-13,i
C=CCN(CC=C)C(=S)NC(=O)c1ccc(C)c(Br)c1,i,-0.03,i,56*,87*,i
O=C(Cc1cccs1)N[C@@H]1c2ccccc2CC[C@@H]1OCc1ccccc1,i,·,·,·,·,·
O=C(COC(=O)COc1cccc(Br)c1)Nc1ccc(F)cc1F,i,·,·,·,·,·
CCCn1c(NCc2c[nH]c3ccccc23)nc2ccccc21,i,-7.4*,i,i,-15,i
Cc1sc(NC(=O)c2ccco2)c(C(=O)c2ccc(Cl)cc2)c1C,i,1.3,i,i,-9,i
N#CC1=C(N)SC(N)=C(C#N)C1c1cccc(Oc2ccccc2)c1,i,0.15,i,i,-9,8*
NCC/C=C1/c2ccccc2CSc2ccccc21,i,-4.3*,i,i,-6,i
C#CCOc1ccccc1CNC1CCN(Cc2ccccc2)CC1,i,-4.4*,i,i,-2,i
Cc1nn(Cc2cccc3ccccc23)c(C)c1NC(=O)c1cccnc1,i,0.8,i,i,-5,i
Cc1ccc(C(=O)CSc2nc3ccccc3c(=O)n2-c2ccccc2)s1,i,-0.44,i,i,-3,i
C=CCN1C(=O)c2ccc(C(=O)N(CCC)CC(=O)Nc3ccccc3C)cc2C1=O,i,0,i,i,-7,i
CCOc1cc(/C=N/O)cc(Br)c1OCC(=O)NCc1ccccc1,i,-1.2,i,i,-3,i
Cc1cc(O)c(C(C)C)cc1NC(=O)Nc1cccc2ccccc12,i,0.51,i,i,-14,i
Cc1ccc(S(=O)(=O)/N=C2/NC(=O)/C(=C/c3ccncc3)S2)cc1,·,-3.5,i,i,-7,i
Brc1ccccc1-c1nc2c3ccccc3ncn2n1,-9.4*,·,·,·,·,·
CCOc1ccccc1OCCOc1ccccc1OC(C)C,i,-4.9*,i,i,-9,i
CC(CCc1ccccc1)NCc1cccc2ccccc12 (stereo unspecified),i,-9.7*,i,i,-12,i
O=[N+]([O-])c1ccc(N2CCN(c3cccc(Cl)c3)CC2)cn1,i,1.1,i,i,-2,i
COCCn1c(=S)[nH]c2sc3c(c2c1=O)CCC(C)C3 (stereo unspecified),i,1.3,i,60*,27*,i
Cc1sc(NC(=O)CSC2=NCCS2)nc1-c1ccccc1,i,2.1,i,i,-7,i
Cc1ccc(NC(=O)C(c2ccccc2)c2ccccc2)c(O)c1,i,-1.4,-7.8*,i,-13,i
CC(=O)c1ccc(-c2nnc(CCC(=O)N(C)Cc3c(C)nc4ccccn34)o2)s1,i,-0.02,i,i,8.1*,i
CC(OC(=O)C1=Cc2ccccc2OC1)C(=O)NCC1CCCO1 (stereo unspecified),i,·,·,·,·,·
Cc1cccc(C(=O)CC(=O)c2cc(Cl)ccc2O)c1,i,-0.19,i,i,8.8*,i
SMILES,KCNK3 inh,Kir21 block,KCNK9 inh,KCNQ1 pot,hERG protect,KCNQ1 inh
N#Cc1ccccc1OCC(=O)NCCNC(=O)COc1ccccc1C#N,i,1.4,i,i,-9,i
Cn1c(-c2ccccc2)cnc1NCc1ccc(F)cc1,i,-4.9*,i,i,-5,i
O=C(Cn1ncc2c(=O)oc3ccccc3c21)N1CCN(c2ccccn2)CC1,i,0.85,i,i,-3,i
Cc1c(C)n(Cc2ccc(F)cc2)c2ccc(C(=O)NCCCN3CCOCC3)cc12,i,-4.8*,i,i,-12,i
O=S(=O)(CCNCc1ccccc1)NC1CCCCC1,i,·,·,·,·,·
Cc1ccc(Cn2ncc3c(NN)ncnc32)cc1,i,-0.49,i,15*,-5,i
Cc1ccccc1/C=C/C(=O)c1ccc([N+](=O)[O-])o1,·,-1.9,i,i,-11,7*
Cc1ccc(-n2ncc(C(=O)Nc3cc(Cl)cc(Cl)c3)c2C2CCNCC2)cc1C,i,-7.3*,i,17*,-25,i
COc1ccc(C[C@H]2CN3C(=NC[C@@H]3C(C)C)N2CCNC(=O)c2ccc(C)c(Br)c2)cc1,i,-6.5*,i,i,-18,i
COc1ccc(C)cc1N(C(=O)c1snc(C(N)=O)c1N)C(C(=O)NC1CCCC1)c1ccc(F)cc1 (stereo unspecified),i,-0.63,i,i,-8,i
COc1cccc(NC(=S)N(Cc2ccco2)C(C)c2ccco2)c1 (stereo unspecified),i,-2,i,i,-10,i
COc1ccc(CNCCC(c2ccc(OC(C)C)cc2)C(C)C)cc1OC (stereo unspecified),i,-3,i,i,-15,i
CCc1c(-c2n[nH]c(=S)n2Cc2ccccc2)csc1C,i,-9.3*,i,i,-7,i
Cc1[nH]c2ccccc2c1CC#N,i,0.23,i,i,-9,i
O=[N+]([O-])c1ccc2c(c1)C=C1CCCCC1(N1CCCCC1)O2 (stereo unspecified),i,0.97,-7.4*,i,-8,i
Cc1oc2cc([N+](=O)[O-])c(O)c([N+](=O)[O-])c2c1C(=O)c1ccc(Cl)cc1,i,4.2,i,i,-10,6*
Cc1cc2ccccn2c1C(=O)c1ccc(F)cc1,i,-0.52,-7.2*,i,-6,i
Cc1cccc(CC(C)NC(=O)c2oc3c(F)cccc3c2C)n1 (stereo unspecified),i,1.4,i,i,-8,i
Cc1ccc2c(c1)[C@H]1[C@H](CO2)[C@H](c2ccccc2)[C@]2(C)C(=O)N(C)CC(=O)N12,i,·,·,·,·,·
CCOC(=O)[C@@H]1[C@H]2COc3ccccc3[C@@H]2N2C(=O)N(c3ccc(C(F)(F)F)cc3)C(=O)[C@@]12C,i,·,·,·,·,·
COc1ccc(C(C)=O)cc1CSc1nc2ccccc2c(=O)n1-c1ccccc1,i,0,i,i,-7,i
Cc1ccc(NC(=O)C(C)c2cccc(C(=O)c3ccccc3)c2)cc1O (stereo unspecified),i,-0.96,i,i,-15,8*
Cc1ccc(C2c3c(-c4ccccc4O)n[nH]c3C(=O)N2Cc2ccncc2)cc1 (stereo unspecified),i,-0.81,i,i,12*,i
CCOc1ccc(N(CC(=O)NC2CCCCC2)C(=O)Cn2nnc(-c3ccc(C)o3)n2)cc1,i,0.43,i,i,-4,i
Cc1ccc2c(c1)C1CN(C)CCC1N2C(=O)Nc1ccc(Cl)cc1 (stereo unspecified),i,-0.26,i,i,-8,7*
